Laboratory results reported in ChEMBL document CHEMBL5058577, “EUbOPEN Chemogenomics Library 2 (Multiplex)” (2022).
Where “and” joins values, the source holds several entries; their conditions need not be identical. Equal values may be shown once.

Experiments:
Format in all cases: toxicity, cell-based
U2OS = assay: Multiplex assay against U2OS; conditions: human, 10 µM, compound concentration 10 uM
Outline: (§1)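 Imaging took place on a CQ1 microscope at 37°C and 5% CO2 once compound had been added to live cells stained at seeding with Hoechst33342, BioTracker Green Microtubule Cytoskeleton Dye, MitoTracker Red and Annexin V Alexa Fluor 680. CellPathfinder machine-learning gating classed cells as Hoechst high-intensity objects or normal cells, classed normal cells as having healthy, pyknosed or fragmented nuclei, and classed pyknosed cells as mitotic or apoptotic. Tubulin, mitochondrial-mass and membrane-permeability phenotypes are per cents of the healthy-nucleus cells.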

HEK-293T = assay: Multiplex assay against HEK293T; conditions: human, 10 µM, compound concentration 10 uM; outline: as §1
Fibroblast = assay: Multiplex assay against human fibroblast; conditions: 10 µM, compound concentration 10 uM; outline: as §1

## CC(=O)O[C@H]1C(=O)[C@@]2(C)[C@H]([C@H](OC(=O)c3ccccc3)[C@]3(O)C[C@H](OC(=O)[C@H](O)[C@@H](NC(=O)c4ccccc4)c4ccccc4)C(C)=C1C3(C)C)[C@]1(OC(C)=O)CO[C@@H]1C[C@@H]2O [PACLITAXEL]
U2OS; 12 h, replicate 1
  Population Apoptotic (%): 64% and 59%
  Population Fragmented Nuclei (%): 28% and 29%
  Population Healthy Nuclei (%): 46% and 43%
  Population Hoechst High Intensity Objects (%): 8% and 3%
  Population Membrane Permeable-Phenotype (%): 23% and 12%
  Population Mitochondria Different-Phenotype (%): 25% and 38%
  Population Mitotic Cells (%): 35% and 40%
  Population Normal (%): 91% and 96%
  Population Pyknosed Nuclei (%): 24% and 26%
  Population Tubulin-Different-Phenotype (%): 16% and 7%
  Total Cell Count: 200 and 236
U2OS; 12 h, replicate 2
  Population Apoptotic (%): 71% and 72%
  Population Fragmented Nuclei (%): 16% and 22%
  Population Healthy Nuclei (%): 60% and 63%
  Population Hoechst High Intensity Objects (%): 2%
  Population Membrane Permeable-Phenotype (%): 10% and 4%
  Population Mitochondria Different-Phenotype (%): 30% and 46%
  Population Mitotic Cells (%): 28% and 27%
  Population Normal (%): 97%
  Population Pyknosed Nuclei (%): 23% and 14%
  Population Tubulin-Different-Phenotype (%): 14% and 8%
  Total Cell Count: 94 and 79
U2OS; 24 h, replicate 1
  Population Apoptotic (%): 69% and 64%
  Population Fragmented Nuclei (%): 33% and 27%
  Population Healthy Nuclei (%): 36% and 49%
  Population Hoechst High Intensity Objects (%): 4% and 5%
  Population Membrane Permeable-Phenotype (%): 21% and 13%
  Population Mitochondria Different-Phenotype (%): 44% and 34%
  Population Mitotic Cells (%): 30% and 35%
  Population Normal (%): 95% and 94%
  Population Pyknosed Nuclei (%): 29% and 23%
  Population Tubulin-Different-Phenotype (%): 13% and 12%
  Total Cell Count: 198 and 233
U2OS; 24 h, replicate 2
  Population Apoptotic (%): 58% and 85%
  Population Fragmented Nuclei (%): 25%
  Population Healthy Nuclei (%): 48% and 50%
  Population Hoechst High Intensity Objects (%): 7%
  Population Membrane Permeable-Phenotype (%): 15% and 9%
  Population Mitochondria Different-Phenotype (%): 52%
  Population Mitotic Cells (%): 41% and 15%
  Population Normal (%): 92%
  Population Pyknosed Nuclei (%): 26% and 24%
  Population Tubulin-Different-Phenotype (%): 18% and 9%
  Total Cell Count: 95 and 90
U2OS; 48 h, replicate 1
  Population Apoptotic (%): 76% and 82%
  Population Fragmented Nuclei (%): 35% and 39%
  Population Healthy Nuclei (%): 30% and 25%
  Population Hoechst High Intensity Objects (%): 12% and 13%
  Population Membrane Permeable-Phenotype (%): 27% and 25%
  Population Mitochondria Different-Phenotype (%): 29% and 25%
  Population Mitotic Cells (%): 23% and 17%
  Population Normal (%): 87% and 86%
  Population Pyknosed Nuclei (%): 33% and 34%
  Population Tubulin-Different-Phenotype (%): 16% and 14%
  Total Cell Count: 203 and 246
U2OS; 48 h, replicate 2
  Population Apoptotic (%): 70% and 91%
  Population Fragmented Nuclei (%): 27% and 37%
  Population Healthy Nuclei (%): 31% and 34%
  Population Hoechst High Intensity Objects (%): 8% and 15%
  Population Membrane Permeable-Phenotype (%): 14% and 6%
  Population Mitochondria Different-Phenotype (%): 50% and 44%
  Population Normal (%): 91% and 84%
  Population Pyknosed Nuclei (%): 41% and 27%
  Population Tubulin-Different-Phenotype (%): 25% and 13%
  Total Cell Count: 98
HEK-293T; 12 h, replicate 1
  Population Apoptotic (%): 41% and 51%
  Population Fragmented Nuclei (%): 7% and 4%
  Population Healthy Nuclei (%): 74% and 79%
  Population Hoechst High Intensity Objects (%): 16% and 12%
  Population Membrane Permeable-Phenotype (%): 0%
  Population Mitochondria Different-Phenotype (%): 79% and 70%
  Population Mitotic Cells (%): 58% and 48%
  Population Normal (%): 83% and 87%
  Population Pyknosed Nuclei (%): 17% and 15%
  Population Tubulin-Different-Phenotype (%): 11% and 9%
HEK-293T; 12 h, replicate 2
  Population Apoptotic (%): 56% and 47%
  Population Fragmented Nuclei (%): 5% and 2%
  Population Healthy Nuclei (%): 64% and 75%
  Population Hoechst High Intensity Objects (%): 14%
  Population Mitochondria Different-Phenotype (%): 84% and 85%
  Population Mitotic Cells (%): 43% and 52%
  Population Normal (%): 85%
  Population Pyknosed Nuclei (%): 29% and 22%
  Population Tubulin-Different-Phenotype (%): 16% and 17%
HEK-293T; 24 h, replicate 1
  Population Apoptotic (%): 35% and 34%
  Population Fragmented Nuclei (%): 10% and 9%
  Population Healthy Nuclei (%): 70% and 73%
  Population Hoechst High Intensity Objects (%): 16% and 14%
  Population Membrane Permeable-Phenotype (%): 0%
  Population Mitochondria Different-Phenotype (%): 72% and 68%
  Population Mitotic Cells (%): 64% and 65%
  Population Normal (%): 83% and 85%
  Population Pyknosed Nuclei (%): 18% and 16%
  Population Tubulin-Different-Phenotype (%): 8% and 7%
HEK-293T; 24 h, replicate 2
  Population Apoptotic (%): 47% and 55%
  Population Fragmented Nuclei (%): 8% and 7%
  Population Healthy Nuclei (%): 75%
  Population Hoechst High Intensity Objects (%): 15%
  Population Mitochondria Different-Phenotype (%): 82% and 75%
  Population Mitotic Cells (%): 52% and 44%
  Population Normal (%): 84%
  Population Pyknosed Nuclei (%): 17%
  Population Tubulin-Different-Phenotype (%): 16% and 11%
HEK-293T; 48 h, replicate 1
  Population Apoptotic (%): 29% and 38%
  Population Fragmented Nuclei (%): 15% and 10%
  Population Healthy Nuclei (%): 68% and 75%
  Population Hoechst High Intensity Objects (%): 11% and 10%
  Population Membrane Permeable-Phenotype (%): 0%
  Population Mitochondria Different-Phenotype (%): 64% and 60%
  Population Mitotic Cells (%): 70% and 62%
  Population Normal (%): 88% and 89%
  Population Pyknosed Nuclei (%): 15% and 14%
  Population Tubulin-Different-Phenotype (%): 2% and 6%
HEK-293T; 48 h, replicate 2
  Population Apoptotic (%): 69% and 57%
  Population Fragmented Nuclei (%): 13%
  Population Healthy Nuclei (%): 70% and 73%
  Population Mitochondria Different-Phenotype (%): 70% and 68%
  Population Mitotic Cells (%): 30% and 42%
  Population Pyknosed Nuclei (%): 19% and 13%
  Population Tubulin-Different-Phenotype (%): 11%
Fibroblast; 12 h, replicate 1
  Population Apoptotic (%): 65% and 41%
  Population Fragmented Nuclei (%): 19% and 23%
  Population Healthy Nuclei (%): 63% and 56%
  Population Hoechst High Intensity Objects (%): 5% and 3%
  Population Membrane Permeable-Phenotype (%): 0% and 1%
  Population Mitochondria Different-Phenotype (%): 10% and 9%
  Population Mitotic Cells (%): 34% and 58%
  Population Normal (%): 94% and 96%
  Population Pyknosed Nuclei (%): 16% and 19%
  Population Tubulin-Different-Phenotype (%): 17% and 19%
  Total Cell Count: 167 and 151
Fibroblast; 12 h, replicate 2
  Population Apoptotic (%): 39% and 43%
  Population Fragmented Nuclei (%): 34% and 32%
  Population Healthy Nuclei (%): 39% and 32%
  Population Hoechst High Intensity Objects (%): 1%
  Population Membrane Permeable-Phenotype (%): 6% and 8%
  Population Mitochondria Different-Phenotype (%): 13% and 19%
  Population Mitotic Cells (%): 60% and 56%
  Population Normal (%): 98%
  Population Pyknosed Nuclei (%): 25% and 34%
  Population Tubulin-Different-Phenotype (%): 44% and 52%
  Total Cell Count: 111 and 142
Fibroblast; 24 h, replicate 1
  Population Apoptotic (%): 70% and 60%
  Population Fragmented Nuclei (%): 19% and 21%
  Population Healthy Nuclei (%): 63% and 58%
  Population Hoechst High Intensity Objects (%): 1% and 3%
  Population Membrane Permeable-Phenotype (%): 0% and 1%
  Population Mitochondria Different-Phenotype (%): 9% and 13%
  Population Mitotic Cells (%): 29% and 40%
  Population Normal (%): 98% and 96%
  Population Pyknosed Nuclei (%): 16% and 20%
  Population Tubulin-Different-Phenotype (%): 12% and 24%
  Total Cell Count: 164 and 155
Fibroblast; 24 h, replicate 2
  Population Apoptotic (%): 30% and 62%
  Population Fragmented Nuclei (%): 36% and 27%
  Population Healthy Nuclei (%): 45% and 43%
  Population Hoechst High Intensity Objects (%): 2% and 4%
  Population Membrane Permeable-Phenotype (%): 6% and 11%
  Population Mitochondria Different-Phenotype (%): 10% and 19%
  Population Mitotic Cells (%): 70% and 37%
  Population Normal (%): 97%
  Population Pyknosed Nuclei (%): 18% and 29%
  Population Tubulin-Different-Phenotype (%): 40% and 48%
  Total Cell Count: 114 and 125
Fibroblast; 48 h, replicate 1
  Population Apoptotic (%): 76% and 84%
  Population Fragmented Nuclei (%): 31% and 28%
  Population Healthy Nuclei (%): 50% and 53%
  Population Hoechst High Intensity Objects (%): 4%
  Population Membrane Permeable-Phenotype (%): 0%
  Population Mitochondria Different-Phenotype (%): 16% and 18%
  Population Mitotic Cells (%): 23% and 16%
  Population Normal (%): 95%
  Population Pyknosed Nuclei (%): 17%
  Population Tubulin-Different-Phenotype (%): 20% and 23%
  Total Cell Count: 177 and 150
Fibroblast; 48 h, replicate 2
  Population Apoptotic (%): 54% and 56%
  Population Fragmented Nuclei (%): 48% and 41%
  Population Healthy Nuclei (%): 42% and 47%
  Population Hoechst High Intensity Objects (%): 0% and 1%
  Population Membrane Permeable-Phenotype (%): 3% and 8%
  Population Mitochondria Different-Phenotype (%): 9% and 14%
  Population Mitotic Cells (%): 45% and 43%
  Population Normal (%): 100% and 98%
  Population Pyknosed Nuclei (%): 8% and 11%
  Population Tubulin-Different-Phenotype (%): 40% and 54%
  Total Cell Count: 129 and 146
